The results in this text go back to ChEMBL document CHEMBL3792341, “Substituted quinazolinones as kinase inhibitors endowed with anti-fibrotic properties” (Eur J Med Chem, 2016).

Active and inactive are the calls of the source. The calls are words filed in the database; no cut-off is given here.

Data set [1] has as its target Vascular endothelial growth factor receptor 2 (Homo sapiens) (UniProt P35968). Description: Inhibition of human KDR using […] as substrate at 1 uM measured after 20 mins at 30 degC by liquid scintillation counting method in presence of [gamma-32P]-ATP.
Data set [2] concerns the target Tyrosine-protein kinase ABL1 (Homo sapiens) (UniProt P00519). Description: Inhibition of human Abl1 using myelin basic protein as substrate at 1 uM measured after 20 mins at 30 degC by liquid scintillation counting method in presence of [gamma-32P]-ATP.
For data set [3], the target named is Platelet-derived growth factor receptor beta (Homo sapiens) (UniProt P09619). Description: Inhibition of human PDGFR-beta at 1 uM measured after 20 mins at 30 degC by liquid scintillation counting method in presence of [gamma-32P]-ATP.
Sequence of Platelet-derived growth factor receptor beta (Homo sapiens) (P09619 whole entry): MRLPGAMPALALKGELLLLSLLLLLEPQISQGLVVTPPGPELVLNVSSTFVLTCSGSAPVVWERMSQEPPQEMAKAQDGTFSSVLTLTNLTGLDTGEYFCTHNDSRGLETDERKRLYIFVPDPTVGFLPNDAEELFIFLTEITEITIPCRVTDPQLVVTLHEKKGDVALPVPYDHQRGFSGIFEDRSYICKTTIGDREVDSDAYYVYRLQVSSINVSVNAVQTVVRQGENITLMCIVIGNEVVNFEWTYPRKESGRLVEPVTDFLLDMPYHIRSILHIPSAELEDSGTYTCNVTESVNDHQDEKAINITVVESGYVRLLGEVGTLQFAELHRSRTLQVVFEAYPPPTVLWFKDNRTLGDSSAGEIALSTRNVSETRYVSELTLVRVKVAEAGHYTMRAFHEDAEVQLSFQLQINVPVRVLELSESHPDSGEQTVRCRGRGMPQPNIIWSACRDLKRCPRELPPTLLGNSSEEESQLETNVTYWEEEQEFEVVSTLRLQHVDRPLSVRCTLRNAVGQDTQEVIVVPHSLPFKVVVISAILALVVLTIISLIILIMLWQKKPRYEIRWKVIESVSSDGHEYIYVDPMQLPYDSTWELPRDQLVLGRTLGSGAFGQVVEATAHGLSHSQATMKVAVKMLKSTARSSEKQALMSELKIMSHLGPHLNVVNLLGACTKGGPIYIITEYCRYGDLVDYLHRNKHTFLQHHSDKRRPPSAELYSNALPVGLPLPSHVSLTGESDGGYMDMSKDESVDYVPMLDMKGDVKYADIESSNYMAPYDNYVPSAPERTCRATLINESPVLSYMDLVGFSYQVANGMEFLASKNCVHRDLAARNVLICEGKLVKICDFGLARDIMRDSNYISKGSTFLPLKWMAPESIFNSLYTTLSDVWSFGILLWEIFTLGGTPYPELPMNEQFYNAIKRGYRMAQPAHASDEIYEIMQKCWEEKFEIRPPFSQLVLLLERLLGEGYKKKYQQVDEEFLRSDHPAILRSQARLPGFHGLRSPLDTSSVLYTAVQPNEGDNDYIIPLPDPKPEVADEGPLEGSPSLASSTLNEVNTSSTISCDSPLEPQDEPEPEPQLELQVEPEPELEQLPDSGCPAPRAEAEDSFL
Data set [4] is described as follows: Reduction of COL1A1 mRNA expression in healthy human ISEMF at 1 uM by RT-PCR analysis. It counts as functional. The essentials:
(§1)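 HSCs or ISEMFs were treated with compound for 24 h. Total RNA was extracted and DNase I-treated, then used for quantitative PCR of the target transcript. Values were normalized to 18S rRNA and relative change was calculated by the ΔΔCT method. Triplicate per isolated cell batch.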

Data set [5] in a line: Cytotoxicity against human HSC cells assessed as cell viability at 1 uM after 72 hrs by MTT assay. It is filed as cell-based. The essentials:
(§2)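 MTT viability in primary human HSCs or ISEMFs seeded at 2 × 10³ cells/well. Cells were exposed to compound for 72 h, then to MTT 0.50 mg/ml for 4 h. Viability is expressed as % of the respective untreated cells. Triplicate per isolated cell batch.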

The nature of data set [6]: Reduction of COL1A1 mRNA expression in crohn's disease patient isolated ISEMF at 1 uM by RT-PCR analysis. It is filed as functional. The settings on record: Homo sapiens. The essentials: as §1
Data set [7] has as its target Proto-oncogene tyrosine-protein kinase Src (Homo sapiens) (UniProt P12931). Description: Inhibition of human Src using myelin basic protein as substrate at 1 uM measured after 20 mins at 30 degC by liquid scintillation counting method in presence of [gamma-32P]-ATP.
A short description of data set [8]: Cytotoxicity against crohn's disease patient isolated ISEMF assessed as cell viability at 1 uM after 72 hrs by MTT assay. The conditions noted are these: human. The procedure, abridged:
as §2

The nature of data set [9]: Reduction of COL1A1 mRNA expression in healthy human HSC cells at 1 uM by RT-PCR analysis. It counts as functional, cell-based. The essentials:
as §1

Data set [10] can be described thus: Cytotoxicity against healthy human ISEMF assessed as cell viability at 1 uM after 72 hrs by MTT assay. The essentials: as §2
Data set [11] concerns the target Fibroblast growth factor receptor 1 (Homo sapiens) (UniProt P11362). Description: Inhibition of human FGFR1 using myelin basic protein as substrate at 1 uM measured after 20 mins at 30 degC by liquid scintillation counting method in presence of [gamma-32P]-ATP.
The species named for the next data set is Homo sapiens. Description: Inhibition of human PI3K using phosphatidylinositol 4,5-diphosphate as substrate at 1 uM measured after 20 mins at 30 degC by liquid scintillation counting method in presence of [gamma-32P]-ATP.
In data set [12] the target is Serine/threonine-protein kinase mTOR (Homo sapiens) (UniProt P42345). Description: Inhibition of human mTOR using PHAS-1 as substrate at 1 uM measured after 20 mins at 30 degC by liquid scintillation counting method in presence of [gamma-32P]-ATP.
A short description of data set [13]: Reduction of FN1 mRNA expression in healthy human ISEMF at 1 uM by RT-PCR analysis. It is filed as functional. The procedure, abridged:
as §1

Data set [14] can be described thus: Reduction of TIMP1 mRNA expression in healthy human ISEMF at 1 uM by RT-PCR analysis. It is filed as functional. The procedure, abridged: as §1
Data set [15] can be described thus: Reduction of FN1 mRNA expression in human HSC cells at 1 uM by RT-PCR analysis. It is filed as functional, cell-based. The essentials:
as §1

Data set [16] is described as follows: Reduction of TIMP1 mRNA expression in crohn's disease patient isolated ISEMF at 1 uM by RT-PCR analysis. It counts as functional. The conditions noted are these: Homo sapiens. The essentials: as §1
A short description of data set [17]: Reduction of TIMP1 mRNA expression in human HSC cells at 1 uM by RT-PCR analysis. It counts as functional, cell-based. The essentials:
as §1

Data set [18] in a line: Reduction of FN1 mRNA expression in crohn's disease patient isolated ISEMF at 1 uM by RT-PCR analysis. It is filed as functional. The conditions noted are these: Homo sapiens. The essentials:
as §1

Sequence of Tyrosine-protein kinase ABL1 (Homo sapiens) (P00519 whole entry): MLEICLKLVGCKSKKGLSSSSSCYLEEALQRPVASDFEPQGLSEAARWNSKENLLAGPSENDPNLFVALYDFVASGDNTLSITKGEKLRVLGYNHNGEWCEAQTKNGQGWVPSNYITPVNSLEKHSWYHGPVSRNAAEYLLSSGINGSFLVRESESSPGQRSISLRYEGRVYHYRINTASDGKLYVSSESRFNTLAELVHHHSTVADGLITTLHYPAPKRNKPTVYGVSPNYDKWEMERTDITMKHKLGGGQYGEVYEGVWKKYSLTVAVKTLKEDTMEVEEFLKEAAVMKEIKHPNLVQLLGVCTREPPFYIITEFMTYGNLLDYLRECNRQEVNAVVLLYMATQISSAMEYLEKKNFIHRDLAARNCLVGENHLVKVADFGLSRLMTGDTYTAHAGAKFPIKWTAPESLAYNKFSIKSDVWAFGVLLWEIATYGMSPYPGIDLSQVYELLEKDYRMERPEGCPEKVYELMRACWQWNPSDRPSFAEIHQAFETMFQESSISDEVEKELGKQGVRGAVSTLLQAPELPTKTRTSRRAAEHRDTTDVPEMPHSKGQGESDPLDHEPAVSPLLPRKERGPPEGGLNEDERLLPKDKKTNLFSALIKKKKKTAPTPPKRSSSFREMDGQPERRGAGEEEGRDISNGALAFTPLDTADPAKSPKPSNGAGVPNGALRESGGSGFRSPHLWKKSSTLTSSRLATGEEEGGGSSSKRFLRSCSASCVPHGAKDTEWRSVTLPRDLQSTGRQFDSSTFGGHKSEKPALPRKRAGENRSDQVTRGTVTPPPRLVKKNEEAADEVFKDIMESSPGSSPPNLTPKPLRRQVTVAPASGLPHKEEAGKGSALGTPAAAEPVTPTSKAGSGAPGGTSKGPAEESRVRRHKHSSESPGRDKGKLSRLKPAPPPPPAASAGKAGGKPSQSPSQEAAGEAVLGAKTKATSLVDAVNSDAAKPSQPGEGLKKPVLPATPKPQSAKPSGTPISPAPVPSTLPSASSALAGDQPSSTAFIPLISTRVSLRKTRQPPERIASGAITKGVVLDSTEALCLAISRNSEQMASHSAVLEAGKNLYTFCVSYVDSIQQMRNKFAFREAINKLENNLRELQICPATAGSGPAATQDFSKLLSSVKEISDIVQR
Sequence of Proto-oncogene tyrosine-protein kinase Src (Homo sapiens) (P12931 2-536 limits assumed): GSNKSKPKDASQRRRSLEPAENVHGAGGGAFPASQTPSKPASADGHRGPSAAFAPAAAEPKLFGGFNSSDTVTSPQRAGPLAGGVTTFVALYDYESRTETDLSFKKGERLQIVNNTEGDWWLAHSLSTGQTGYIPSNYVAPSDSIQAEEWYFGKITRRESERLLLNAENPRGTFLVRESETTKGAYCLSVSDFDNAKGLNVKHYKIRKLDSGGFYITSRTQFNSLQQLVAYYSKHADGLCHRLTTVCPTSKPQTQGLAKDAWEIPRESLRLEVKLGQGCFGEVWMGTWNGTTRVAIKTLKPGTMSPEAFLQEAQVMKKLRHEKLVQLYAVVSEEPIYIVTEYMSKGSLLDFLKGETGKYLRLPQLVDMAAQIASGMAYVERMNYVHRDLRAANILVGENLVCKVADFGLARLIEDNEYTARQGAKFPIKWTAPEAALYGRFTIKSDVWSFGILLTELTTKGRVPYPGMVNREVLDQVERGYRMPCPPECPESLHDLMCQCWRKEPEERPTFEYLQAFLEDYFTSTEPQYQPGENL
Sequence of Vascular endothelial growth factor receptor 2 (Homo sapiens) (P35968 whole entry): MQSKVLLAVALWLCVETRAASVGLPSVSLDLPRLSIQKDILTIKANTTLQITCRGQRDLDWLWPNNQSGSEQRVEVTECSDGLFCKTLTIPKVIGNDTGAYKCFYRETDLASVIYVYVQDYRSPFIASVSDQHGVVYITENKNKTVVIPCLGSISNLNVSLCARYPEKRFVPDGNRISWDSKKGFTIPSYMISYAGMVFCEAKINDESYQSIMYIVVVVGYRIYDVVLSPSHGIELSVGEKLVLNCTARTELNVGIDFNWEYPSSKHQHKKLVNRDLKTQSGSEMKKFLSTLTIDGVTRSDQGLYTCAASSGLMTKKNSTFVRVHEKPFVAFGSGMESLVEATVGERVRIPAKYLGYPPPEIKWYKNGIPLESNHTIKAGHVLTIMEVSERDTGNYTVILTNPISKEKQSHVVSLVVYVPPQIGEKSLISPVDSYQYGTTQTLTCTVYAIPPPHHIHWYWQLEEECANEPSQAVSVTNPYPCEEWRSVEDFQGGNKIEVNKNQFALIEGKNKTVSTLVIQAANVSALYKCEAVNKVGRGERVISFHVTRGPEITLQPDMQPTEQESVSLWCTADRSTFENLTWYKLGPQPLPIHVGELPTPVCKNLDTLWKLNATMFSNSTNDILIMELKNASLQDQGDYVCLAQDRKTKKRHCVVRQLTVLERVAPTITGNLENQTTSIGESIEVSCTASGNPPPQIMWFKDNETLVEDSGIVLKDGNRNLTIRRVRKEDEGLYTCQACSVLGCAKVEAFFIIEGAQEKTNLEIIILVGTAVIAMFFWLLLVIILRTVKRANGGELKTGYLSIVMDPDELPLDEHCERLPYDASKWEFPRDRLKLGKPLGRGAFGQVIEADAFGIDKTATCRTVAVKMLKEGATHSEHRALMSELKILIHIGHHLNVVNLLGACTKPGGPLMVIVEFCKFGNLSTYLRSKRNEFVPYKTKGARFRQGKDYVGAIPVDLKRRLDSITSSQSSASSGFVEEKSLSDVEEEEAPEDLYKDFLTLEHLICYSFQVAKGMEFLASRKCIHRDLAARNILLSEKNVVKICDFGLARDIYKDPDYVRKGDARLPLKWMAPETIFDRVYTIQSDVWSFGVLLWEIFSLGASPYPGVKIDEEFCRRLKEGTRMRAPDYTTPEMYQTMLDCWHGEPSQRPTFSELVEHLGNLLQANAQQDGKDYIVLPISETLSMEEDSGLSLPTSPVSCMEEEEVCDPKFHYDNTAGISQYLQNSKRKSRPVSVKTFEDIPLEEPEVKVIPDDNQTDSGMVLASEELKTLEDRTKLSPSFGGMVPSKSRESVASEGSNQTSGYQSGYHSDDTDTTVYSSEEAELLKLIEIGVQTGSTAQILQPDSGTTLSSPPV
Sequence of Fibroblast growth factor receptor 1 (Homo sapiens) (P11362 22-822 limits assumed): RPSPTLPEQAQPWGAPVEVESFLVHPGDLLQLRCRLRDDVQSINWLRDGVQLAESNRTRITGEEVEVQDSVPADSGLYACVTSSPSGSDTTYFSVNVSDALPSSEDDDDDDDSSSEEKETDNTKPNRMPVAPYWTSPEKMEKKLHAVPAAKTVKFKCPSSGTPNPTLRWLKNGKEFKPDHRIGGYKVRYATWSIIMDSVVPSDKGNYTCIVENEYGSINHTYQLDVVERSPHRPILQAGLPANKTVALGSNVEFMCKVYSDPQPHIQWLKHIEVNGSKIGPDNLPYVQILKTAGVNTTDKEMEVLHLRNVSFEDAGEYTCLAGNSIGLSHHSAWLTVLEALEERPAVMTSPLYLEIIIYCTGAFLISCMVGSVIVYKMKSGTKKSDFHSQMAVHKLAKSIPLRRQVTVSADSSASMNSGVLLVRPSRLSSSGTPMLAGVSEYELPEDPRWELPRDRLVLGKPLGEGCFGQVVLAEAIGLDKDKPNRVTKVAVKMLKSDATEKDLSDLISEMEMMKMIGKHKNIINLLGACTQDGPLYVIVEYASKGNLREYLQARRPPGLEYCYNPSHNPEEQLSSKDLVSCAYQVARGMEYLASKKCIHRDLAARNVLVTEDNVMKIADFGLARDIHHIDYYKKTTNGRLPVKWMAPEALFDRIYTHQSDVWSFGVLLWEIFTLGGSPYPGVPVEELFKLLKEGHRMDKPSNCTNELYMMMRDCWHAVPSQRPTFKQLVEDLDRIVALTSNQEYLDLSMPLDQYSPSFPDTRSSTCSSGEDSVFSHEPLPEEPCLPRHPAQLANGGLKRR

In the case of `O=C(Cn1cnc2cc3c(cc2c1=O)OCCO3)c1ccc(Br)cc1`, the inhibition was 35% in data set [1]; 0% in data set [2]; 1% in [3]; 0% in [7]; 18% in data set [11]; 17% in the data set filed under Homo sapiens. Further, the inhibition in [12] amounted to 23%. Moreover, the outcome in data set [4], in data set [6] and in data set [9] was Active. Besides, the Activity entry in data set [5], in data set [8] and in data set [10] was “Non-toxic” each time.

Regarding `COc1cc2ncn(Cc3ccc(Br)cc3)c(=O)c2cc1OC`, the inhibition in data set [1] is 25%; in [2], 0%; in data set [3], 0%; in data set [7], 0%; in data set [11], 14%; in the data set filed under Homo sapiens it was 0%. The inhibition in [12] was determined as 25%.

With `O=c1c2cc3c(cc2ncn1Cc1ccc(-c2ccccc2)cc1)OCCO3`, the inhibition worked out at 45% in data set [1]; 0% in data set [2]; 13% in [3]; 5% in data set [7]; 10% in data set [11]; 25% in the data set filed under Homo sapiens. The inhibition in data set [12] was 37%. For the same compound, the result in data set [4], in [6] and in data set [9] was Active. For the same compound, the Activity result in [5], in data set [8] and in data set [10] was “Non-toxic” each time.

With `O=c1c2cc3c(cc2ncn1Cc1cccc(-c2ccccc2)c1)OCO3`, the inhibition was determined as 35% in [1]; 0% in data set [2]; 0% in [3]; 0% in data set [7]; 8% in data set [11]; 0% in the data set listed under Homo sapiens. The inhibition in [12] worked out at 0%. Moreover, the result in data set [4], in data set [6] and in data set [9] was Active. Besides, the Activity entry in [5], in data set [8] and in data set [10] was “Non-toxic” throughout.

As for `COc1cc2ncn(Cc3cccc(Br)c3)c(=O)c2cc1OC`, the inhibition in data set [1] worked out at 31%; in data set [2], 0%; in [3], 22%; in [7], 0%; in [11], 11%; in the data set filed under Homo sapiens it was 15%. Further, in [12], the inhibition came to 18%. The result in data set [4], in data set [13], in data set [14], in data set [6], in [15] and in data set [16] was inactive. Further, the result in data set [9], in data set [17] and in data set [18] was inactive. Besides, the Activity entry in data set [5], in data set [8] and in data set [10] was “Non-toxic” in each case.

Regarding `O=c1c2cc3c(cc2ncn1Cc1ccc(-c2ccccc2)cc1)OCO3`, the inhibition amounted to 25% in data set [1]; 4% in data set [2]; 4% in data set [3]; 0% in data set [7]; 6% in [11]; 0% in the data set filed under Homo sapiens. For the same compound, the inhibition in data set [12] is 10%.

Turning to `Clc1ccc(Nc2nnc(Cc3ccncc3)c3ccccc23)cc1` [VATALANIB], the inhibition in data set [2] was determined as 25%; in [3], 72%; in data set [7] it was 16%; in [11] it was 31%; in the data set listed under Homo sapiens, 18%; in data set [12], 49%. The outcome in data set [4], in data set [6], in data set [15], in [16], in data set [9] and in data set [17] was Active. In addition, the result in data set [18] was Active. Also, the outcome in data set [13] and in data set [14] was inactive. The Activity entry in data set [5], in data set [8] and in [10] was “Toxic” each time.

Consider `COc1cc2ncn(CC(=O)c3ccc(Br)cc3)c(=O)c2cc1OC`, for which the inhibition stood at 53% in data set [1]; 0% in data set [2]; 1% in data set [3]; 4% in [7]; 7% in data set [11]; 0% in the data set filed under Homo sapiens. Further, in data set [12], the inhibition amounted to 17%. Besides, the outcome in [13] and in data set [14] was inactive. In addition, the Activity result in data set [5], in [8] and in data set [10] was “Non-toxic” in each case. Besides, the result in data set [15], in data set [16], in [17] and in data set [18] was Active.

As to `O=c1c2cc3c(cc2ncn1CC(O)c1cccc(Cl)c1)OCCO3` (stereo unspecified), the inhibition was 26% in [1]; 1% in data set [2]; 0% in data set [3]; 0% in data set [7]; 5% in [11]; 0% in the data set filed under Homo sapiens. Also, the inhibition in [12] amounted to 1%. For the same compound, the result in data set [4], in data set [13], in [14], in data set [6], in data set [15] and in data set [16] was inactive. Moreover, the outcome in data set [9], in data set [17] and in data set [18] was inactive. Also, the Activity result in [5], in data set [8] and in data set [10] was “Non-toxic” in each case.

For `O=c1c2cc3c(cc2ncn1Cc1cccc(Br)c1)OCCO3`, the inhibition in data set [1] was 12%; in [2] it was 0%; in data set [3], 0%; in [7], 0%; in [11], 7%; in the data set listed under Homo sapiens, 28%. Further, the inhibition in [12] was determined as 28%.

For `COc1cc2ncn(Cc3cccc(-c4ccccc4)c3)c(=O)c2cc1OC`, the inhibition in data set [1] amounted to 33%; in data set [2], 0%; in data set [3], 4%; in data set [7], 0%; in [11] it was 13%; in the data set listed under Homo sapiens, 21%. The inhibition in data set [12] turned out to be 34%.

Take `O=c1c2cc3c(cc2ncn1Cc1ccc(Br)cc1)OCCO3`: the inhibition in data set [1] was 12%; in data set [2] it was 0%; in data set [3] it was 1%; in data set [7], 0%; in data set [11] it was 1%; in the data set filed under Homo sapiens, 0%. Also, in data set [12], the inhibition stood at 13%.
